Test results: ChEMBL document CHEMBL3612017, “Rigidified A3 Adenosine Receptor Agonists: 1-Deazaadenine Modification Maintains High in Vivo Efficacy” (ACS Med Chem Lett, 2015); call rule not given here

What was measured:
[1] = biological target: T1, Adenosine receptor A3 (Canis lupus familiaris, UniProt Q28309); test: Binding affinity to canine adenosine A3 receptor expressed in HEK293 cell membranes
T1 sequence (Q28309 whole entry): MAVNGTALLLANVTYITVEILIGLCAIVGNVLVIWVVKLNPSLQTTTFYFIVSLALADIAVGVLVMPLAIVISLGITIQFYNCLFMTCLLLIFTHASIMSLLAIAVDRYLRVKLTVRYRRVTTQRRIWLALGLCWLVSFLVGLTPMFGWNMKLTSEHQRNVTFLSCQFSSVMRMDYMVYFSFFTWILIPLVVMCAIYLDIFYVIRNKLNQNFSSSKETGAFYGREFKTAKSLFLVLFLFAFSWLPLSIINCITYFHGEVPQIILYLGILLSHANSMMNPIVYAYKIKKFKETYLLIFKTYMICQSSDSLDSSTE
In short: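 Radioligand binding used membranes of HEK293 cells expressing the mouse or the canine A3 receptor. Affinities were given as Ki in nM, mean ± SEM, n = 3.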

[2] = test system: Mus musculus; test: Analgesic activity in mouse chronic constriction injury model of neuropathic pain assessed as protection of ipsilateral hind paw mechanoallodynia of sciatic nerve at 0.3 to 30 umol/kg administered through oral gavage at point of peak pain on day 7 relative to control measured at 1 hr; format: functional
In short: (§1)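 Mice had sciatic nerve chronic constriction injury. Compound was given by oral gavage on day 7, at peak pain. Mechanoallodynia was scored on the ipsilateral and contralateral hind paws at the 1 h and 3 h time points, as % protection. n = 4 per group, some n = 3.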

[3] = test system: Mus musculus; test: Analgesic activity in mouse chronic constriction injury model of neuropathic pain assessed as protection of ipsilateral hind paw mechanoallodynia of sciatic nerve at 0.3 to 30 umol/kg administered through oral gavage at point of peak pain on day 7 measured at 3 hrs; format: functional; in short: as §1
[4] = test system: Mus musculus; test: Analgesic activity in mouse chronic constriction injury model of neuropathic pain assessed as time of peak protection at 0.3 to 30 umol/kg administered through oral gavage at point of peak pain on day 7; format: functional; in short: as §1
[5] = test system: Mus musculus; test: Analgesic activity in mouse chronic constriction injury model of neuropathic pain assessed as protection of ipsilateral hind paw mechanoallodynia of sciatic nerve at 0.3 to 30 umol/kg administered through oral gavage at point of peak pain on day 7; format: functional; conditions: 168 h; in short: as §1
[6] = test system: Mus musculus; test: Effect on contralateral side hind paw in mouse chronic constriction injury model of neuropathic pain at 0.3 to 30 umol/kg administered through oral gavage at point of peak pain on day 7; format: ADME, organism-based; conditions: in vivo; in short: as §1
[7] = biological target: T2, Adenosine receptor A1 (Homo sapiens) (UniProt P30542); test: Displacement of [3H]N6-R-phenylisopropyladenosine from human adenosine A1 receptor expressed in CHO cell membranes at 10 uM
T2 sequence (whole entry): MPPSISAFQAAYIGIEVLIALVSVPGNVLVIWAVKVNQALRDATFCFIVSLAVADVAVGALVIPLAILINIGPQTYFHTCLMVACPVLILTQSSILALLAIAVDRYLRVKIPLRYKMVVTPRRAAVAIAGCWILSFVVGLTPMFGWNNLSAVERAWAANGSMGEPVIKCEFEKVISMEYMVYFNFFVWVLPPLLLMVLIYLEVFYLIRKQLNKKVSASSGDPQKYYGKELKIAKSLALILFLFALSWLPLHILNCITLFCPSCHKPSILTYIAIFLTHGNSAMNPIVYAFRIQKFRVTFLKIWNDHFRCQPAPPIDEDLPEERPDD
In short: (§2)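 Radioligand binding at the human receptor subtypes. Nonspecific binding was defined with adenosine 5′-N-ethyluronamide (10 μM). Ki values came from displacement curves, mean ± SEM, n = 3 unless noted. Single-point data were expressed as % inhibition of binding at 10 μM.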

[8] = biological target: Adenosine receptor A2a (Homo sapiens) (UniProt P29274); test: Displacement of [3H]2-[p-(2-carboxyethyl)phenyl-ethylamino]-5'-Nethylcarboxamidoadenosine from human adenosine A2A receptor expressed in HEK293 cell membranes at 10 uM; in short: as §2
Adenosine receptor A2a (Homo sapiens), sequence (P29274 whole entry): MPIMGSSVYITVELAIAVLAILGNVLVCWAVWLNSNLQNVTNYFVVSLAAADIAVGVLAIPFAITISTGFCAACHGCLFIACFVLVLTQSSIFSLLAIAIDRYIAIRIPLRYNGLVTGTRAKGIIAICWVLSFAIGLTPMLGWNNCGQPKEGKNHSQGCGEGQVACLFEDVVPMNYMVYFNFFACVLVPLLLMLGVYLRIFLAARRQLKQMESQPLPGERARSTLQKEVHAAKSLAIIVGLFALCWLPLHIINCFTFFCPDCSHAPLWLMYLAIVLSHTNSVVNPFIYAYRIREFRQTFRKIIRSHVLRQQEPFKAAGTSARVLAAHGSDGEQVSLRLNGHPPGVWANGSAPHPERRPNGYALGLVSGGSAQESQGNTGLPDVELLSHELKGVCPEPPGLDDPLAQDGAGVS

[9] = biological target: T3, Adenosine receptor A3 (Homo sapiens, UniProt P0DMS8); test: Displacement of [125I]N6-(4-amino-3-iodobenzyl)adenosine-5'-N-methyluronamide from human adenosine A3 receptor expressed in CHO cell membranes
T3 sequence (P0DMS8 whole entry): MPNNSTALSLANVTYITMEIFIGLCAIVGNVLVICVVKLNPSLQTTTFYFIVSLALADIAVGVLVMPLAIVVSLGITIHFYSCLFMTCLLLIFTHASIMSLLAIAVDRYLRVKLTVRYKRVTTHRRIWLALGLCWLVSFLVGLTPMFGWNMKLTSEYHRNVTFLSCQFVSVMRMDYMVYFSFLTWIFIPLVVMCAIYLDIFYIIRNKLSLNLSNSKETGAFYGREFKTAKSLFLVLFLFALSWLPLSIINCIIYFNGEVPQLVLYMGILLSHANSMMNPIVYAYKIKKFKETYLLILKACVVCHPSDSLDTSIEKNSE

[10] = biological target: T4, Adenosine receptor A2b (Homo sapiens) (UniProt P29275); test: Displacement of [3H]MRS1754 from human adenosine A2B receptor expressed in HEK293 cell membranes at 10 uM
T4 sequence (whole entry): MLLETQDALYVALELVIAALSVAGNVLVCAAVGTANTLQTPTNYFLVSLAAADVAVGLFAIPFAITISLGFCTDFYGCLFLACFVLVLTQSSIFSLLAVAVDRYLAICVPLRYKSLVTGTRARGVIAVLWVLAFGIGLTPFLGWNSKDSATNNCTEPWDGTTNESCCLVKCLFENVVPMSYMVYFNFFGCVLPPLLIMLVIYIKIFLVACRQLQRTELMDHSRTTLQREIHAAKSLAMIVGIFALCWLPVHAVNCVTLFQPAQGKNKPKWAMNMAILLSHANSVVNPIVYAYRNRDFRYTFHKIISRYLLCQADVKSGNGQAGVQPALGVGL

[11] = biological target: T5, Adenosine receptor A3 (Mus musculus, UniProt Q61618); test: Binding affinity to mouse adenosine A3 receptor expressed in HEK293 cell membranes
T5 sequence (Q61618 whole entry): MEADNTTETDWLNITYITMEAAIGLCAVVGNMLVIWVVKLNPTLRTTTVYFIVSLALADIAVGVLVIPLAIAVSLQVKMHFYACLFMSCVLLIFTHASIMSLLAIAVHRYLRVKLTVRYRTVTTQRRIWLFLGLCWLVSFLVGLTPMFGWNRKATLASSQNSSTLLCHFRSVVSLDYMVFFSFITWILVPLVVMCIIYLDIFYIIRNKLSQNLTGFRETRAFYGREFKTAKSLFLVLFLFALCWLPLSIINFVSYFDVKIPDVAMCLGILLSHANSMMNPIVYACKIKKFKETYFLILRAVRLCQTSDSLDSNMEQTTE
In short: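 Radioligand binding used membranes of HEK293 cells expressing the mouse or the canine A3 receptor.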

[12] = biological target: 5-hydroxytryptamine receptor 2B (Homo sapiens, UniProt P41595); test: Binding affinity to 5HT2B receptor (unknown origin)
5-hydroxytryptamine receptor 2B, sequence (P41595 whole entry): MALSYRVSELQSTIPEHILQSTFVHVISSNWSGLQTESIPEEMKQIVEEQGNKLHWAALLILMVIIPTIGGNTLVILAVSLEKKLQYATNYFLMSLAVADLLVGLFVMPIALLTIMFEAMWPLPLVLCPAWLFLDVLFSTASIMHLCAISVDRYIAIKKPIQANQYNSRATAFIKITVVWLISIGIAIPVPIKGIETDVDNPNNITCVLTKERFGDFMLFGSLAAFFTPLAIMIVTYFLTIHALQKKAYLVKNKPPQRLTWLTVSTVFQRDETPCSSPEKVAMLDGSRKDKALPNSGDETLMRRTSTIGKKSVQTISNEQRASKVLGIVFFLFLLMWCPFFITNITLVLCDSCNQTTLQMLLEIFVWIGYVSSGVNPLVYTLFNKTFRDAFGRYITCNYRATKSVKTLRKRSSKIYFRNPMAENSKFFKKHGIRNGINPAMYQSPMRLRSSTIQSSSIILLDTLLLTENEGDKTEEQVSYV

[13] = biological target: T3, Adenosine receptor A3; test: Agonist activity at human adenosine A3 receptor expressed in CHO cells assessed as inhibition of cAMP production; format: functional, cell-based
In short: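 Read-out was inhibition of cyclic AMP production in membranes prepared from CHO cells expressing the human A3 receptor. The value is an EC50 with full agonism assessed.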

[14] = test system: Mus musculus; test: Analgesic activity in mouse chronic constriction injury model of neuropathic pain assessed as time duration protection hind paw mechanoallodynia of sciatic nerve at 3 umol/kg administered through oral gavage at point of peak pain on day 7; format: functional
In short: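 In CCI mice, 3 μmol/kg was given p.o. on day 7. The time course of protection against hind paw mechanoallodynia was followed, n = 4. Data were mean ± SEM, analysed by two-tailed two-way ANOVA with Bonferroni comparisons versus day 0.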

[15] = biological target: T6, Adenosine receptor A1 (Homo sapiens, UniProt P30542); test: Displacement of [3H]N6-R-phenylisopropyladenosine from human adenosine A1 receptor expressed in CHO cell membranes; in short: as §2
T6 sequence (P30542 whole entry): T2 sequence (whole entry)

[16] = Aqueous solubility of the compound; format: physicochemical; conditions: buffer

SMILES	Ki [1]	Emax [2]	Activity [3]	Time [4]	ED50 [5]	Activity [6]	inhibition [7]	inhibition [8]	Ki [9]	inhibition [10]	Ki [11]	Ki ([1]; read-out: Ki)	Ki ([12]; read-out: Ki)	EC50 [13]	Time [14]	Ki [15]	solubility [16]	Ki [12]
CNC(=O)[C@@]12C[C@@H]1[C@@H](n1cnc3c(NC)nc(C#Cc4ccc(Cl)s4)nc31)[C@H](O)[C@@H]2O	8.5 nM	93%	46%	1 h	0.73 µmol/kg	Non-toxic												
CCNc1cc(C#Cc2ccc(Cl)s2)nc2c1ncn2[C@H]1[C@H](O)[C@H](O)[C@]2(C(=O)NC)C[C@H]12		93%	84%	1 h		Non-toxic	10%	0%	1.7 nM	17%	16 nM	49 nM	2500 nM	1.5 nM	5 h			
CNC(=O)[C@@]12C[C@@H]1[C@@H](n1cnc3c(NCC4CCC4)nc(-n4cc(-c5ccc(Cl)s5)nn4)nc31)[C@H](O)[C@@H]2O								42%	21 nM							710 nM	Insoluble	
CCNc1nc(C#Cc2ccc(Cl)s2)nc2c1ncn2[C@H]1[C@H](O)[C@H](O)[C@]2(C(=O)NC)C[C@H]12		98%	87%	1 h	0.9 µmol/kg	Non-toxic	28%	12%	3.8 nM		27 nM	1.5 nM						
CCCNc1nc(C#Cc2ccc(Cl)s2)nc2c1ncn2[C@H]1[C@H](O)[C@H](O)[C@]2(C(=O)NC)C[C@H]12		95%	93%	1 h		Non-toxic	22%	34%	1.1 nM	34%	6.8 nM	5.8 nM						Not Active
CCCNc1cc(-n2cc(-c3ccc(Cl)s3)nn2)nc2c1ncn2[C@H]1[C@H](O)[C@H](O)[C@]2(C(=O)NC)C[C@H]12							44%	4%	110 nM									
CNC(=O)[C@@]12C[C@@H]1[C@@H](n1cnc3c(NCC4CCC4)nc(C#Cc4ccc(Cl)s4)nc31)[C@H](O)[C@@H]2O		98%	90%	1 h		Non-toxic	34%	5%	15 nM									
CNC(=O)[C@@]12C[C@@H]1[C@@H](n1cnc3c(NC)cc(C#Cc4ccc(Cl)s4)nc31)[C@H](O)[C@@H]2O		91%	80%	1 h		Non-toxic	15%	8%	3 nM		31 nM	75 nM						
